The source made the active and inactive calls. No cut-off for these calls is given here. Non-standard residues stand in square brackets, D forms with d. Residues, ends and D or L forms follow the SMILES beside them. NMeF = CN[C@@H](Cc1ccccc1)C(=O)O; NMeE = CN[C@@H](CCC(=O)O)C(=O)O; NMeQ = CN[C@@H](CCC(N)=O)C(=O)O; NMeK = CN[C@@H](CCCCN)C(=O)O; NMeM = CN[C@@H](CCSC)C(=O)O
How the values were obtained:
Homo sapiens = species on record: Homo sapiens; experiment: Metabolic stability in aqueous ammonium carbonate solution assessed as trypsin/chymotrypsin (unknown origin)-mediated drug degradation by measuring half life at 0.05 ug/ml incubated in shaking conditions and measured for 24 hrs by RP-HPLC analysis
[1] = Agonist activity at ComD1 receptor in Streptococcus pneumoniae D39 harboring pcomX/lacZ reporter gene incubated for 30 mins by ONPG based beta-galactosidase assay
In short: (§1)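 Dose-response in wild-type lacZ reporter strains (comX promoter; D39 for ComD1, TIGR4 for ComD2) producing native CSP. Peptides tested over a range of concentrations. β-gal read-out (Miller units) normalized to native CSP. EC50 reported with 95% confidence interval.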

[2] = Metabolic stability in aqueous ammonium carbonate solution assessed as trypsin/chymotrypsin (unknown origin)-mediated drug degradation by measuring half life at 0.05 ug/ml incubated in shaking conditions in presence of trypsin/chymotrpsin and measured for 48 hrs by RP-HPLC analysis; type: ADME; details: human
[3] = Metabolic stability in human plasma at 0.33 mM measured for 3 hrs by RP-HPLC analysis; type: ADME, cell-free; details: 330 µM
[4] = Antagonist activity at ComD1 receptor in Streptococcus pneumoniae D39 harboring pcomX/lacZ reporter gene assessed as inhibiton of CSP1-stimulated maximum signal preincubated for 30 mins followed by 50 nM CSP1 addition by ONPG based beta-galactosidase assay
In short: (§2)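 Comx-lacZ β-gal reporter inhibition in D39 (ComD1, CSP1 50 nM) or TIGR4 (ComD2, CSP2 250 nM). Peptides tested over a range of concentrations against the stimulating CSP. Miller units normalized to CSP alone. IC50 given with 95% confidence interval.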

[5] = Antagonist activity at ComD2 receptor in Streptococcus pneumoniae TIGR4 harboring pcomX/lacZ reporter gene assessed as inhibition of CSP2-stimulated maximum signal preincubated for 30 mins followed by 250 nM native CSP2 addition by ONPG based beta-galactosidase assay; in short: as §2
[6] = Metabolic stability in human plasma assessed as half-life at 0.33 mM measured for 3 hrs by RP-HPLC analysis; type: ADME, cell-free
[7] = test system: Streptococcus pneumoniae D39; experiment: Agonist activity at ComD1 receptor in Streptococcus pneumoniae D39 harboring pcomX/lacZ reporter gene at 10 uM incubated for 30 mins by ONPG based beta-galactosidase assay relative to native CSP1
In short: (§3)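 Single-dose screen of synthetic peptide at 10 μM in wild-type reporter strains (D39 for ComD1, TIGR4 for ComD2) producing their own CSP and carrying lacZ under the comX promoter. β-gal activity in Miller units normalized to native CSP (CSP1 or CSP2, 100%); DMSO 0%. Triplicates over three separate trials.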

[8] = test system: Streptococcus pneumoniae TIGR4; experiment: Agonist activity at ComD2 receptor in Streptococcus pneumoniae TIGR4 harboring pcomX/lacZ reporter gene at 10 uM incubated for 30 mins by ONPG based beta-galactosidase assay relative to native CSP2; in short: as §3
[9] = Agonist activity at ComD2 receptor in Streptococcus pneumoniae TIGR4 harboring pcomX/lacZ reporter gene incubated for 30 mins by ONPG based beta-galactosidase assay; in short: as §1
[10] = test system: Streptococcus pneumoniae TIGR4; experiment: Antagonist activity at ComD2 receptor in Streptococcus pneumoniae TIGR4 harboring pcomX/lacZ reporter gene assessed as inhibition of CSP2-stimulated maximum signal at 10 uM preincubated for 30 mins followed by 250 nM CSP2 addition by ONPG based beta-galactosidase assay relative to native CSP2
In short: (§4)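 Inhibition screen: peptides at 10 μM against CSP1 50 nM (D39, ComD1) or CSP2 250 nM (TIGR4, ComD2), in comX-lacZ reporter strains. β-gal Miller units normalized to CSP alone (100%) and DMSO (0%). Triplicates over three separate trials.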

[11] = Solubility of the compound in ammonium carbonate solution at pH 8; type: physicochemical; details: buffer
[12] = test system: Streptococcus pneumoniae D39; experiment: Antagonist activity at ComD1 receptor in Streptococcus pneumoniae D39 harboring pcomX/lacZ reporter gene assessed as inhibiton of CSP1-stimulated maximum signal at 10 uM preincubated for 30 mins followed by 50 nM CSP1 addition by ONPG based beta-galactosidase assay relative to native CSP1; in short: as §4

Compound | EC50 [1] [µM] | half-life at 0.05 ug/ml [2] [h] | IC50 [5] [µM] | half-life at 330 µM [6] [h] | Activity [7] | Activity [8] | other results
CC[C@H](C)[C@H](NC(=O)[C@H](Cc1ccccc1)NC(=O)[C@H](CC(=O)O)NC(=O)[C@H](CCCNC(=N)N)NC(=O)[C@H](Cc1ccccc1)NC(=O)[C@H](Cc1ccccc1)NC(=O)[C@H](CCCCN)NC(=O)[C@H](CO)NC(=O)[C@H](CC(C)C)NC(=O)[C@H](CCCNC(=N)N)NC(=O)[C@H](CCSC)NC(=O)[C@@H](N)CCC(=O)O)C(=O)N[C@@H](CC(C)C)C(=O)N[C@@H](CCC(N)=O)C(=O)N[C@@H](CCCNC(=N)N)C(=O)N[C@@H](CCCCN)C(=O)N[C@@H](CCCCN)C(=O)O | 0.01 |  |  |  |  |  | T1/2 (Homo sapiens): 1.5 h
CC[C@H](C)[C@H](NC(=O)[C@H](Cc1ccccc1)NC(=O)[C@H](CC(=O)O)NC(=O)[C@H](CCCNC(=N)N)NC(=O)[C@H](Cc1ccccc1)NC(=O)[C@H](Cc1ccccc1)NC(=O)[C@H](CCCCN)N(C)C(=O)[C@H](CO)NC(=O)[C@H](CC(C)C)NC(=O)[C@H](CCCNC(=N)N)NC(=O)[C@H](CCSC)NC(=O)[C@H](C)N)C(=O)N[C@@H](CC(C)C)C(=O)N(C)[C@@H](CCC(N)=O)C(=O)N[C@@H](CCCNC(=N)N)C(=O)N[C@@H](CCCCN)C(=O)N[C@@H](CCCCN)C(=O)O |  | 6 |  |  |  |  | Stability [3]: Unstable; IC50 [4]: 0.36 µM
CC[C@H](C)[C@H](NC(=O)[C@H](CCCNC(=N)N)NC(=O)[C@H](CCSC)NC(=O)[C@H](C)N)C(=O)N[C@@H](CO)C(=O)N[C@@H](CCCNC(=N)N)C(=O)N[C@H](C(=O)N[C@H](C(=O)N[C@@H](CC(C)C)C(=O)N[C@H](CC(=O)O)C(=O)N[C@@H](Cc1ccccc1)C(=O)N[C@@H](CC(C)C)C(=O)N(C)[C@@H](Cc1ccccc1)C(=O)N[C@@H](CC(C)C)C(=O)N[C@@H](CCCNC(=N)N)C(=O)N[C@@H](CCCCN)C(=O)N[C@@H](CCCCN)C(=O)O)[C@@H](C)CC)[C@@H](C)CC |  | 4 | 0.064 |  |  |  | Stability [3]: Unstable; IC50 [4]: > 1 µM
CC[C@H](C)[C@H](NC(=O)[C@H](Cc1ccccc1)NC(=O)[C@H](CC(=O)O)NC(=O)[C@H](CCCNC(=N)N)NC(=O)[C@H](Cc1ccccc1)NC(=O)[C@H](Cc1ccccc1)NC(=O)[C@H](CCCCN)NC(=O)[C@H](CO)NC(=O)[C@H](CC(C)C)NC(=O)[C@H](CCCNC(=N)N)NC(=O)[C@H](CCSC)NC(=O)[C@@H](N)CCC(=O)O)C(=O)N[C@@H](CC(C)C)C(=O)N(C)[C@@H](CCC(N)=O)C(=O)N[C@@H](CCCNC(=N)N)C(=O)O (H-EMRLSKFFRDFIL[NMeQ]R-OH) | 0.068 | 6 |  | 2 | > 75% | inactive | 
CC[C@H](C)[C@H](NC(=O)[C@H](Cc1ccccc1)NC(=O)[C@H](CC(=O)O)NC(=O)[C@H](CCCNC(=N)N)NC(=O)[C@H](Cc1ccccc1)NC(=O)[C@H](Cc1ccccc1)N(C)C(=O)[C@H](CCCCN)NC(=O)[C@H](CO)NC(=O)[C@H](CC(C)C)NC(=O)[C@H](CCCNC(=N)N)NC(=O)[C@H](CCSC)NC(=O)[C@@H](N)CCC(=O)O)C(=O)N[C@@H](CC(C)C)C(=O)N[C@@H](CCC(N)=O)C(=O)N[C@@H](CCCNC(=N)N)C(=O)O (H-EMRLSK[NMeF]FRDFILQR-OH) | 0.28 | > 48 |  | < 0.5 | > 75% | inactive | 
CC[C@H](C)[C@H](NC(=O)[C@H](Cc1ccccc1)NC(=O)[C@H](CC(=O)O)NC(=O)[C@H](CCCNC(=N)N)NC(=O)[C@H](Cc1ccccc1)NC(=O)[C@H](Cc1ccccc1)NC(=O)[C@H](CCCCN)N(C)C(=O)[C@H](CO)NC(=O)[C@H](CC(C)C)NC(=O)[C@H](CCCNC(=N)N)NC(=O)[C@H](CCSC)NC(=O)[C@@H](N)CCC(=O)O)C(=O)N[C@@H](CC(C)C)C(=O)N[C@@H](CCC(N)=O)C(=O)N[C@@H](CCCNC(=N)N)C(=O)O (H-EMRLS[NMeK]FFRDFILQR-OH) | 0.065 | > 48 |  | < 0.5 | > 75% | inactive | EC50 [9]: > 1 µM
CC[C@H](C)[C@H](NC(=O)[C@H](CCCNC(=N)N)NC(=O)[C@H](CCSC)N(C)C(=O)[C@@H](N)CCC(=O)O)C(=O)N[C@@H](CO)C(=O)N[C@@H](CCCNC(=N)N)C(=O)N[C@H](C(=O)N[C@H](C(=O)N[C@@H](CC(C)C)C(=O)N[C@@H](CC(=O)O)C(=O)N[C@@H](Cc1ccccc1)C(=O)N[C@@H](CC(C)C)C(=O)N[C@@H](Cc1ccccc1)C(=O)O)[C@@H](C)CC)[C@@H](C)CC (H-E[NMeM]RISRIILDFLF-OH) |  |  | > 1 |  | inactive |  | inhibition [10]: > 50%; solubility [11]: Insoluble; inhibition [12]: inactive
CC[C@H](C)[C@H](NC(=O)[C@H](CCCNC(=N)N)NC(=O)[C@H](CCSC)NC(=O)[C@H](CCC(=O)O)NC)C(=O)N[C@@H](CO)C(=O)N[C@@H](CCCNC(=N)N)C(=O)N[C@H](C(=O)N[C@H](C(=O)N[C@@H](CC(C)C)C(=O)N[C@@H](CC(=O)O)C(=O)N[C@@H](Cc1ccccc1)C(=O)N[C@@H](CC(C)C)C(=O)N[C@@H](Cc1ccccc1)C(=O)O)[C@@H](C)CC)[C@@H](C)CC (H-[NMeE]MRISRIILDFLF-OH) |  |  | > 1 |  | inactive |  | inhibition [10]: > 50%; solubility [11]: Insoluble; inhibition [12]: inactive

From ChEMBL document CHEMBL4364271, “Unveiling the Importance of Amide Protons in CSP:ComD Interactions in Streptococcus pneumoniae” (ACS Med Chem Lett, 2019)
